ChEMBL document CHEMBL1134275, “New pyridoquinoline derivatives as potential inhibitors of the fluoroquinolone efflux pump in resistant Enterobacter aerogenes strains” (2001)

Key:
Assay type in all cases: functional
[1] = tested on: Klebsiella aerogenes; experiment: Inhibitory activity against ATCC 13048 strain(Enterobacter aerogenes) in the presence of Norfloxacin and fluoroquinolone at 16 ug/mL
Outline: (§1)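 Checkerboard microtitration MIC with fluoroquinolone plus test compound against E. aerogenes ATCC 13048 or its p9 derivative carrying plasmid-borne E. coli marA. Bacteria were grown in Luria-Bertani or Mueller-Hinton broth at 37 °C, with 15 µg/mL tetracycline for p9. Wells were inoculated at 10^5 cells/mL and growth was scored visually after 18 h at 37 °C. Values are means of two independent experiments.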

[2] = tested on: Klebsiella aerogenes; experiment: Inhibitory activity against ATCC 13048 strain(Enterobacter aerogenes) in the presence of ciprofloxacin fluoroquinolone at 16 ug/mL; outline: as §1
[3] = tested on: Klebsiella aerogenes; experiment: Inhibitory activity against p9- (derivative of ATCC )13048 strain(Enterobacter aerogenes) in the presence of Norfloxacin and fluoroquinolone at 16 ug/mL; outline: as §1
[4] = tested on: Klebsiella aerogenes; experiment: Inhibitory activity against p9- (derivative of ATCC )13048 strain(Enterobacter aerogenes) in the presence of ciprofloxacin and fluoroquinolone at 16 ug/mL; outline: as §1
[5] = tested on: Klebsiella aerogenes; experiment: Inhibitory activity against p9- (derivative of ATCC )13048 strain(Enterobacter aerogenes) in the presence of Norfloxacin and luoroquinolone at 16 ug/mL; outline: as §1
[6] = tested on: Klebsiella aerogenes; experiment: Inhibitory activity against Enterobacter aerogenes-3 istrainn the presence of ciprofloxacin and fluoroquinolone at 128 ug/mL
Outline: (§2)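 Compound ranged 8–128 µg/mL, combined with norfloxacin at 16–128 µg/mL or ciprofloxacin at 4–64 µg/mL (final). Cells were grown in LB or MH broth at 37 °C and wells inoculated at 10^5 cells/mL. After 18 h at 37 °C growth was read visually. Values are means of two independent experiments.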

[7] = tested on: Klebsiella aerogenes; experiment: Inhibitory activity against Enterobacter aerogenes-3 strain in the presence of Norfloxacin and fluoroquinolone at 128 ug/mL; outline: as §2
[8] = tested on: Klebsiella aerogenes; experiment: Inhibitory activity against ATCC 13048 strain(Enterobacter aerogenes) in the presence of Norfloxacin and fluoroquinolone at a concentration of 16 ug/mL; outline: as §1
[9] = tested on: Klebsiella aerogenes; experiment: Inhibitory activity against ATCC 13048 strain(Enterobacter aerogenes) in the presence of Norfloxacin and fluoroquinolone at 32 ug/mL; outline: as §1
[10] = tested on: Klebsiella aerogenes; experiment: Inhibitory activity against ATCC 13048 strain(Enterobacter aerogenes) in the presence of ciprofloxacin fluoroquinolone at 32 ug/mL; outline: as §1
[11] = tested on: Klebsiella aerogenes; experiment: Inhibitory activity against Enterobacter aerogenes-3 strain in the presence of Norfloxacin and fluoroquinolone at 64 ug/mL; outline: as §2
[12] = tested on: Klebsiella aerogenes; experiment: Inhibitory activity against Enterobacter aerogenes-3 istrainn the presence of ciprofloxacin and fluoroquinolone at 64 ug/mL; outline: as §2

Compound	MIC [1] [µg/mL]	MIC [2] [µg/mL]	MIC [3] [µg/mL]	MIC [4] [µg/mL]	MIC [5] [µg/mL]	MIC [6] [µg/mL]	MIC [7] [µg/mL]	MIC [8] [µg/mL]	MIC [9] [µg/mL]	MIC [10] [µg/mL]	MIC [11] [µg/mL]	MIC [12] [µg/mL]
CCN(CC)CCSc1cc(C)nc2c(C)c3nc(C)cc(SCCN(CC)CC)c3cc12	0.05	0.025	1	0.5	–	–	–	–	–	–	–	–
Cc1cc(OCCN(C(C)C)C(C)C)c2cc3c(OCCN(C(C)C)C(C)C)cc(C)nc3c(C)c2n1	0.05	0.05	–	0.5	2	–	–	–	–	–	–	–
Cc1cc(OCCN2CCCCC2)c2cc3c(OCCN4CCCCC4)cc(C)nc3c(C)c2n1	0.1	0.025	1	0.25	–	32	128	–	–	–	–	–
Cc1cc(OCCN(C)C)c2cc3c(OCCN(C)C)cc(C)nc3c(C)c2n1	–	0.025	1	0.25	–	–	–	0.1	–	–	–	–
Cc1cc(OCCN2CCOCC2)c2cc3c(OCCN4CCOCC4)cc(C)nc3c(C)c2n1	0.05	0.025	2	0.5	–	–	–	–	–	–	–	–
Cc1cc(SCCN(C)C)c2cc3c(SCCN(C)C)cc(C)nc3c(C)c2n1	0.05	0.025	0.25	0.25	–	4	16	–	0.25	0.1	64	8
Cc1cc(SCCn2cccc2)c2cc3c(SCCn4cccc4)cc(C)nc3c(C)c2n1	0.025	0.025	0.5	0.1	–	–	–	–	–	–	–	–
CCn1cc(C(=O)O)c(=O)c2cc(F)c(N3CCNCC3)cc21 [NORFLOXACIN]	0.05	–	128	–	–	–	–	–	–	–	–	–

Other lines, results leading:

MIC [1] [µg/mL]	MIC [2] [µg/mL]	MIC [3] [µg/mL]	MIC [4] [µg/mL]	MIC [5] [µg/mL]	MIC [6] [µg/mL]	MIC [7] [µg/mL]	MIC [8] [µg/mL]	MIC [9] [µg/mL]	MIC [10] [µg/mL]	MIC [11] [µg/mL]	MIC [12] [µg/mL]	Compound
0.05	0.025	1	0.05	–	32	128	–	–	–	–	–	Cc1cc(OCCCN(C)C)c2cc3c(OCCCN(C)C)cc(C)nc3c(C)c2n1
0.05	0.025	2	0.5	–	–	–	–	–	–	–	–	Cc1cc(SCCN2CCCCC2)c2cc3c(SCCN4CCCCC4)cc(C)nc3c(C)c2n1
0.025	0.5	32	–	–	–	–	–	–	–	–	–	O=C(O)c1cn(C2CC2)c2cc(N3CCNCC3)c(F)cc2c1=O [CIPROFLOXACIN]
